In ChEMBL document CHEMBL1649119, “Daptomycin pharmacokinetics in adult oncology patients with neutropenic fever” (Antimicrob Agents Chemother, 2009):

How the values were obtained:
Assay type in all cases: ADME, organism-based
[1] = Cmax in moderately obese adult human at 4 mg/kg, iv administered as single dose 30 mins infusion; set-up: dose 4 mg/kg, route intravenous; settings: in vivo
[2] = Cmax in healthy human at 4 mg/kg, iv administered as single dose 30 mins infusion; set-up: dose 4 mg/kg, route intravenous; settings: in vivo
[3] = Unbound fraction in healthy human plasma at 4 mg/kg, iv administered as 30 mins infusion every 24 hrs measured on day 1; set-up: dose 4 mg/kg, route intravenous
[4] = Unbound fraction in healthy human plasma at 4 mg/kg, iv administered as 30 mins infusion every 24 hrs measured on day 7; set-up: dose 4 mg/kg, route intravenous
[5] = AUC ( 0 to infinity) in cancer patient with neutropenic fever at 6 mg/kg, iv administered as 30 mins infusion every 24 hrs; set-up: time infinity, dose 6 mg/kg, route intravenous; settings: human, plasma
How it was run: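 Adult oncology patients with neutropenic fever (n = 29) received 6 mg/kg by total body weight as a 30-min IV infusion. Plasma was sampled predose, at end of infusion, and at 0.5, 1, 2, 4, 8, 12 and 24 h. Total drug was measured by validated HPLC (linear 1–100 μg/ml). Noncompartmental analysis: AUC0-24 by linear trapezoidal rule, plus last concentration/λz. Mean ± SD.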

[6] = Apparent volume of distribution during terminal phase in healthy human subjects at 10 mg/kg, iv administered as 30 mins infusion every 24 hrs measured on day 4; set-up: dose 10 mg/kg, route intravenous; settings: in vivo
[7] = Apparent volume of distribution during terminal phase in healthy human subjects at 8 mg/kg, iv administered as 30 mins infusion every 24 hrs measured on day 4; set-up: dose 8 mg/kg, route intravenous; settings: in vivo
[8] = Apparent volume of distribution during terminal phase in healthy human subjects at 12 mg/kg, iv administered as 30 mins infusion every 24 hrs measured on day 1; set-up: dose 12 mg/kg, route intravenous; settings: in vivo
[9] = Apparent volume of distribution during terminal phase in healthy human subjects at 8 mg/kg, iv administered as 30 mins infusion every 24 hrs measured on day 1; set-up: dose 8 mg/kg, route intravenous; settings: in vivo
[10] = Apparent volume of distribution during terminal phase in healthy human at 8 mg/kg, iv administered as 30 mins infusion every 24 hrs measured on day 7; set-up: dose 8 mg/kg, route intravenous; settings: in vivo
[11] = Cmax in healthy human at 8 mg/kg, iv administered as 30 mins infusion every 24 hrs measured on day 1; set-up: dose 8 mg/kg, route intravenous; settings: in vivo
[12] = Cmax in healthy human at 4 mg/kg, iv administered as 30 mins infusion every 24 hrs measured on day 1; set-up: dose 4 mg/kg, route intravenous; settings: in vivo
[13] = Half life in moderately obese adult human at 4 mg/kg, iv administered as single dose 30 mins infusion; set-up: dose 4 mg/kg, route intravenous; settings: in vivo
[14] = Half life in old healthy human at 4 mg/kg, iv administered as single dose 30 mins infusion; set-up: dose 4 mg/kg, route intravenous; settings: in vivo
[15] = AUC (0 to infinity) in nonobese human at 4 mg/kg, iv administered as single dose 30 mins infusion; set-up: time infinity, dose 4 mg/kg, route intravenous; settings: plasma
[16] = AUC (0 to infinity) in morbidly obese adult human at 4 mg/kg, iv administered as single dose 30 mins infusion; set-up: time infinity, dose 4 mg/kg, route intravenous; settings: plasma
[17] = AUC (0 to infinity) in nonobese adult human at 4 mg/kg, iv administered as single dose 30 mins infusion; set-up: time infinity, dose 4 mg/kg, route intravenous; settings: plasma
[18] = Plasma concentration in nonobese human subjects at 4 mg/kg, iv administered as single dose 30 mins infusion measured after 24 hrs; set-up: dose 4 mg/kg, route intravenous
[19] = AUC (0 to infinity) in healthy human subjects at 10 mg/kg, iv administered as 30 mins infusion every 24 hrs measured on day 14; set-up: time infinity, dose 10 mg/kg, route intravenous; settings: plasma
[20] = AUC (0 to infinity) in healthy human subjects at 6 mg/kg, iv administered as 30 mins infusion every 24 hrs measured on day 4; set-up: time infinity, dose 6 mg/kg, route intravenous; settings: plasma
[21] = AUC (0 to infinity) in healthy human subjects at 8 mg/kg, iv administered as 30 mins infusion every 24 hrs measured on day 1; set-up: time infinity, dose 8 mg/kg, route intravenous; settings: plasma
[22] = AUC (0 to infinity) in healthy human at 6 mg/kg, iv administered as 30 mins infusion every 24 hrs measured on day 7; set-up: time infinity, dose 6 mg/kg, route intravenous; settings: plasma
[23] = Cmax in healthy human subjects at 12 mg/kg, iv administered as 30 mins infusion every 24 hrs measured on day 14; set-up: dose 12 mg/kg, route intravenous; settings: in vivo
[24] = Cmax in healthy human subjects at 10 mg/kg, iv administered as 30 mins infusion every 24 hrs measured on day 4; set-up: dose 10 mg/kg, route intravenous; settings: in vivo
[25] = Cmax in healthy human subjects at 8 mg/kg, iv administered as 30 mins infusion every 24 hrs measured on day 1; set-up: dose 8 mg/kg, route intravenous; settings: in vivo
[26] = Cmax in healthy human at 8 mg/kg, iv administered as 30 mins infusion every 24 hrs measured on day 14; set-up: dose 8 mg/kg, route intravenous; settings: in vivo
[27] = Cmax in healthy human at 8 mg/kg, iv administered as 30 mins infusion every 24 hrs measured on day 7; set-up: dose 8 mg/kg, route intravenous; settings: in vivo
[28] = Drug excretion in morbidly obese adult human urine assessed as unchanged drug at 4 mg/kg, iv administered as single dose 30 mins infusion; set-up: dose 4 mg/kg, route intravenous; settings: read-out: Drug uptake
[29] = Drug excretion in nonobese adult human urine assessed as unchanged drug at 4 mg/kg, iv administered as single dose 30 mins infusion; set-up: dose 4 mg/kg, route intravenous; settings: read-out: Drug uptake
[30] = Drug excretion in moderately obese adult human urine assessed as unchanged drug at 4 mg/kg, iv administered as single dose 30 mins infusion; set-up: dose 4 mg/kg, route intravenous; settings: read-out: Drug uptake
[31] = Mean residence time in old healthy human at 4 mg/kg, iv administered as single dose 30 mins infusion; set-up: dose 4 mg/kg, route intravenous; settings: in vivo
[32] = Volume of distribution at steady state in morbidly obese human at 4 mg/kg, iv administered as single dose 30 mins infusion; set-up: dose 4 mg/kg, route intravenous; settings: in vivo, read-out: Vdss
[33] = Volume of distribution at steady state in morbidly obese adult human at 4 mg/kg, iv administered as single dose 30 mins infusion; set-up: dose 4 mg/kg, route intravenous; settings: in vivo, read-out: Vdss
[34] = Volume of distribution at steady state in moderately obese adult human at 4 mg/kg, iv administered as single dose 30 mins infusion; set-up: dose 4 mg/kg, route intravenous; settings: in vivo, read-out: Vdss
[35] = Volume of distribution at steady state in old healthy human at 4 mg/kg, iv administered as single dose 30 mins infusion; set-up: dose 4 mg/kg, route intravenous; settings: in vivo, read-out: Vdss
[36] = Clearance in nonobese human subjects at 4 mg/kg, iv administered as single dose 30 mins infusion; set-up: dose 4 mg/kg, route intravenous; settings: in vivo
[37] = Clearance in morbidly obese adult human at 4 mg/kg, iv administered as single dose 30 mins infusion; set-up: dose 4 mg/kg, route intravenous; settings: in vivo
[38] = Clearance in nonobese adult human at 4 mg/kg, iv administered as single dose 30 mins infusion; set-up: dose 4 mg/kg, route intravenous; settings: in vivo
[39] = Clearance in moderately obese adult human at 4 mg/kg, iv administered as single dose 30 mins infusion; set-up: dose 4 mg/kg, route intravenous; settings: in vivo
[40] = Half life in morbidly obese adult human at 4 mg/kg, iv administered as single dose 30 mins infusion; set-up: dose 4 mg/kg, route intravenous; settings: in vivo
Homo sapiens = assay: Unbound clearance in healthy human at 8 mg/kg, iv administered as 30 mins infusion every 24 hrs measured on day 14; set-up: dose 8 mg/kg, route intravenous; settings: in vivo
[41] = Clearance in healthy human subjects at 10 mg/kg, iv administered as 30 mins infusion every 24 hrs measured on day 1; set-up: dose 10 mg/kg, route intravenous; settings: in vivo
[42] = Clearance in healthy human subjects at 6 mg/kg, iv administered as 30 mins infusion every 24 hrs measured on day 1; set-up: dose 6 mg/kg, route intravenous; settings: in vivo
[43] = Half life in healthy human subjects at 10 mg/kg, iv administered as 30 mins infusion every 24 hrs measured on day 14; set-up: dose 10 mg/kg, route intravenous; settings: in vivo
[44] = Half life in healthy human at 4 mg/kg, iv administered as 30 mins infusion every 24 hrs measured on day 7; set-up: dose 4 mg/kg, route intravenous; settings: in vivo

CCCCCCCCCC(=O)N[C@@H](Cc1c[nH]c2ccccc12)C(=O)N[C@H](CC(N)=O)C(=O)N[C@@H](CC(=O)O)C(=O)N[C@@H]1C(=O)NCC(=O)N[C@@H](CCCN)C(=O)N[C@@H](CC(=O)O)C(=O)N[C@H](C)C(=O)N[C@@H](CC(=O)O)C(=O)NCC(=O)N[C@H](CO)C(=O)N[C@@H]([C@H](C)CC(=O)O)C(=O)N[C@@H](CC(=O)c2ccccc2N)C(=O)O[C@@H]1C
Cmax [1]: 57.8 µg/mL | Cmax [2]: 77.5 µg/mL | fraction unbound at 1 day [3]: 0.08 | fraction unbound at 7 day [4]: 0.08 | AUC(0-inf) [5]: 427 µg·h/mL | Vd [6]: 0.0983 L/kg | Vd [7]: 0.101 L/kg | Vd [8]: 0.111 L/kg | Vd [9]: 0.103 L/kg | Vd [10]: 0.092 L/kg | Cmax [11]: 116 µg/mL | Cmax [12]: 54.6 µg/mL | half-life [13]: 440 min | half-life [14]: 711 min | AUC(0-inf) [15]: 419 µg·h/mL | AUC(0-inf) [16]: 548 µg·h/mL | AUC(0-inf) [17]: 322 µg·h/mL | concentration at 24 h [18]: 3390 ng/mL | AUC(0-inf) [19]: 1080 µg·h/mL | AUC(0-inf) [20]: 632 µg·h/mL | AUC(0-inf) [21]: 773 µg·h/mL | AUC(0-inf) [22]: 747 µg·h/mL | Cmax [23]: 182 µg/mL | Cmax [24]: 141 µg/mL | Cmax [25]: 106 µg/mL | Cmax [26]: 130 µg/mL | Cmax [27]: 133 µg/mL | dose excreted at 0.5 h [28]: 42.7% | dose excreted at 0.5 h [29]: 52.3% | dose excreted at 0.5 h [30]: 51.8% | MRT [31]: 15.9 h | Vd [32]: 0.09 L/kg | Vd [33]: 0.18 L/kg | Vd [34]: 0.15 L/kg | Vd [35]: 0.15 L/kg | clearance [36]: 0.2 mL/min/kg | clearance [37]: 0.13 mL/min/kg | clearance [38]: 0.245 mL/min/kg | clearance [39]: 0.271 mL/min/kg | half-life [40]: 487 min | CL (Homo sapiens): 44.7 mL/h/kg | clearance [41]: 0.165 mL/min/kg | clearance [42]: 0.165 mL/min/kg | half-life [43]: 474 min | half-life [44]: 486 min
